Measured values from ChEMBL document CHEMBL1125488, “Synthesis of the acridone alkaloids glyfoline and congeners. Structure-activity relationship studies of cytotoxic acridones” (J Med Chem, 1992).
Values joined by “and” are separate entries in the source; they are usually repeats but may differ in a detail not shown here. Identical values can stand only once.

The compounds below were run on HL-60 (assay: Ability to inhibit human leukemic HL-60 cell growth in culture). Settings: Homo sapiens, HL-60.
Format: functional, cell-based
Outline: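 HL-60 cells seeded at 1.5 × 10^5/mL in RPMI 1640 and exposed to compound at 0.0025–0.05 mg/mL (in 0.1% DMSO). Incubation was 72 h at 37 °C under humidified 5% CO2. Viable cells were counted by trypan blue exclusion on a hemocytometer. IC50 was the median-effect concentration, taken from a median-effect plot of fractional inhibition over three to five dose-effect levels.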
Compound `COc1c(OC)c(OC)c2c(c1O)c(=O)c1ccc([N+](=O)[O-])cc1n2C` has an IC50 of over 100 µM. Work on `COc1c(OC)c(OC)c2c(c1O)c(=O)c1cc([N+](=O)[O-])ccc1n2C` yielded an IC50 of over 100 µM. Work on `COc1c(OC)c(O)c2c(O)c3ccc(O)c(OC)c3nc2c1OC` yielded an IC50 of over 100 µM. `CNc1ccc2c(=O)c3c(O)c(OC)c(OC)c(OC)c3n(C)c2c1` showed an IC50 of 10.6 µM. `COc1c(OC)c(OC)c2c(c1O)c(=O)c1ccc(N)cc1n2C` was tested, and the IC50 was 11.6 µM. For `CCN(CC)CCn1c2c(OC)c(O)ccc2c(=O)c2c(O)c(OC)c(OC)c(OC)c21`, the IC50 was 62.2 µM. `COc1ccc2c(=O)c3c(OC)c(OC)c(OC)c(OC)c3n(C)c2c1OC` gave an IC50 of 23.3 µM. With `COc1c(OC)c(OC)c2c(c1O)c(=O)c1cccc(OC)c1n2C` the IC50 was 12.8 µM. Compound `COc1ccc2c(=O)c3c(O)c(OC)c(OC)c(OC)c3n(C)c2c1OC` has an IC50 of 3.4 µM. With `COc1c(OC)c(OC)c2c(c1O)c(=O)c1cc(N)ccc1n2C` the IC50 was 44.4 µM. `COc1c(OC)c(OC)c2c(c1O)c(=O)c1ccc(N(C)C)cc1n2C` gave an IC50 of 9.4 µM. In the case of `COc1cc2c(c3c1c(=O)c1ccccc1n3C)C=CC(C)(C)O2` [ACRONINE], the IC50 is reported as 26.2 µM. `COc1c(OC)c(OC)c2c(c1O)c(=O)c1ccc(O)c(OC)c1n2C` [GLYFOLINE] was tested, and the IC50 was 2.2 µM.

Same assay, conditions: hl-60
In the case of `COc1c(OC)c(OC)c2c(c1OC)c(=O)c1ccc(O)c(OC)c1n2C`, the IC50 is reported as 91.9 µM and 23.7 µM.
